# Source: PubChem BioAssay
# Only some compounds are listed: those with a hit (about 3.2% of all), similar ones and a draw of the others.
# PfHsp90 yeast 2: inhibits growth of yeast expressing Plasmodium falciparum Hsp90 | S. cerevisiae expressing PfHsp90, BacTiter-Glo ATP, 48 h; yeast lacking PDR1 and PDR3 efflux regulators | inhibition, % at 9.4 µM | 310,000 tested, 0.32% active | AID 504621;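 active = every replicate shows inhibition above about 80%, whatever the replicate mean, limit read from the data; inconclusive = mean inhibition reaches the set limit but some replicate falls short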;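 also: 0% = DMSO neutral controls and 100% = 20 µM radicicol positive controls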
# Cneo AK release: Cryptococcus neoformans lysis via adenylate kinase release; C. neoformans lysis, adenylate kinase release luminescence, 4 h; normalised: neutral wells 0, clomiphene wells 100; lysis activity, % at 15 µM; 360,000 tested, 0.2% active;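 active = mean lysis activity across replicates of at least 80%, whatever share of replicates individually reach that level; inactive = mean lysis activity below 80%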
#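 Assay system: Cryptococcus neoformans yeast cells / Dosing: single-point compound dose / Timing: 4 h at 37 °C static, read 1 h later / Measured by: luminescence of released adenylate kinase using an AK detection reagent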
# MLL AF4-AF9 inh: inhibitors of human MLL-AF4/AF9 interaction; AlphaScreen, biotin-AF4 peptide binding to FLAG-AF9; inhibition, % at 10 µM; 350,000 tested, 0.47% active;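 active = every replicate reaching a set inhibition limit, whatever the replicate mean, cut at about 25% in these data; inconclusive = mean inhibition reaches that limit but some replicates miss it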;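 also: 0% = plate neutral control median and 100% = total signal loss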
# Target sequence (P42568 whole entry, looked up): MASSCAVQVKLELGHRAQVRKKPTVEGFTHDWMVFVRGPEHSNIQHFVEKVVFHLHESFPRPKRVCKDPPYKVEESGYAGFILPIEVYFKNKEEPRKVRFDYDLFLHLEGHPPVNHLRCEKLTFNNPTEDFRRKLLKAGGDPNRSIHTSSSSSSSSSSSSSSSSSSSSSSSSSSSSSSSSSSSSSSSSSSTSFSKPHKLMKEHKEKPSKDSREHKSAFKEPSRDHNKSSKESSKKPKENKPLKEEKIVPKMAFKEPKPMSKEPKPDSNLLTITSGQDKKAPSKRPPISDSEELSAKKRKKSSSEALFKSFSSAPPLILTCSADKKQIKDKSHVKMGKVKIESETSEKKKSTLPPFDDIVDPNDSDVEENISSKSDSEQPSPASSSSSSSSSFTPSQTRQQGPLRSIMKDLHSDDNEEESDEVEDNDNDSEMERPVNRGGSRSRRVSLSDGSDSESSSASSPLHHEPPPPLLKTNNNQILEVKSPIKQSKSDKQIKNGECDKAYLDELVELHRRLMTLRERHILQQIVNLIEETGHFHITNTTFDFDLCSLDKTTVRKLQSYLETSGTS
# S100A4 MyoIIA: inhibitors of human S100A4 binding to myosin IIA peptide; 360,000 tested, 0.14% active; S100A4/TAMRA-MyoIIA peptide fluorescence polarization; inhibition, % at 10.7 µM;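 active = mean inhibition of at least 70% across replicates, with every replicate also reaching that level; inconclusive = mean inhibition reaches 70% but some replicates fall short; inactive = mean inhibition below 70%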
# Target sequence (P26447 whole entry, looked up): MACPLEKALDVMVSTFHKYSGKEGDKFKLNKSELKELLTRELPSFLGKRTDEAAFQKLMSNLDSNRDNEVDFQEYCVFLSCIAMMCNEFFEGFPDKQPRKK
#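 assay system = human S100A4 monomer with TAMRA-labelled myosin IIA peptide | also added = labelled myosin peptide probe, 5 nM | incubation = 5 min between mix addition and reading | control set = DMSO and TFP controls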
# DENV2 CPE: inhibitors of DENV2 cytopathic effect | DENV2-infected cells, cytopathic effect rescue, plate reader | AID 651640 | CPE inhibition, % at 9.99 µM | 350,000 tested, 1.7% active; in the data active = CPE inhibition above about 20%, passing the limit was not always enough; inconclusive = no clear call, values can overlap the other calls; tested in BHK-21 cells;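 also: 0% = median of neutral control wells and 100% = median of positive control wells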
# rRNA inh HTS: inhibitors of bacterial rRNA selective over humanized ribosomes; 350,000 tested, 1.6% active; GFP signal change (wild-type ribosome), % (test concentration not listed); AID 720706; E. coli WT GFP vs humanized-ribosome RFP mutants, fluorescence, 24 h; active compounds read low; DMSO median 0, no signal -100;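 active = significant combined selectivity score with lowered wild-type GFP, culture density cut under 30%, mutant RFP and density less affected; inactive = any of these conditions unmet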
# AlphaScreen intf: AlphaScreen signal interference counter-screen hit; shares compounds with MLL AF4-AF9 inh; signal luminescence; AC50, µM (highest dose often 12 µM), without a hit: at the highest dose activity change, negative = inhibition; 530 tested, 45% active; cut-off not given, nearly all actives have AC50 up to about 14 µM
# AID977621: growth inhibition of wild-type GFP E. coli, dose response, H69 mutant RFP, cherry-pick. AID 977621. shares compounds with rRNA inh HTS. 1,900 tested, under 10 active. E. coli wild-type GFP strain growth, fluorescence, 24 h. activity change, negative = inhibition at 50 µM;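 active = Wild-type ribosome reporter drop at least double the humanized mutant ribosome reporter drop, growth loss under a set limit; inconclusive = no clear call, values can overlap the other calls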;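 also: wild-type GFP and H69 mutant RFP strains grown together 50/50 in each well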
# AID977628: growth of wild-type and h24-humanized E. coli strains – h24 mutant RFP vs wild-type GFP, cherry-pick, dose response; E. coli WT GFP strain growth, fluorescence, 24 h; activity change, negative = inhibition at 50 µM; shares compounds with rRNA inh HTS; 1,900 tested, under 10 active;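 active = compound lowering the normal-ribosome reporter at least twice as much as the humanized-ribosome reporter, growth loss under a set limit; inconclusive = no clear call, values can overlap the other calls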;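 also: wild-type GFP and h24 humanized RFP strains co-cultured 1 to 1 per well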
# * hit, by the source's call; u = inconclusive; x = no result given.
SMILES,PfHsp90 yeast 2,Cneo AK release,MLL AF4-AF9 inh,S100A4 MyoIIA,DENV2 CPE,rRNA inh HTS,AID977628,others
COc1ccc(CCN)cc1OC,12,1,4,8,-6,x,x,
COC(=O)[C@@H]1[C@@H](CO)[C@@H]2Cn3c(ccc(C4=CCCC4)c3=O)[C@H]1N2CC1CCCC1,x,x,-14,-4,-7,1,x,
Cc1c(-c2cccc(Cl)c2)nc2ccccc2c1C(=O)N1CCC2(CC1)OCCO2,-5,-1,-2,3,-2,-23*,u,
C[n+]1c(-c2ccccc2)c2cc(N)ccc2c2ccc(N)cc21,-35,-3,55*,126*,-5,x,x,AlphaScreen intf=8.5µM*
Cc1nc2ccc(Br)cc2c(=O)n1-c1ccc([N+](=O)[O-])c(C(F)(F)F)c1,7,-17,1,-1,2,-19*,-7.7,AID977621=-10
Nc1c(C(=O)NCCN2CCOCC2)c2nc3ccccc3nc2n1Cc1ccccc1,-9,-11,-15,-6,2,-36*,u,
CN1OC[C@@H]2CN[C@H](c3ccc(Br)cc3)C[C@@H]21,x,x,0,-10,26*,17,x,
O=C(c1ccc(Cl)cc1)C1CCCN(Cc2cccc3cnccc23)C1 (stereo unspecified),-9,-2,7,10,2,-25*,u,
CN1CCC(c2c[nH]c3ccccc23)C1 (stereo unspecified),12,x,5,10,-4,-23*,u,AID977621=-7.4
CCCNC(=O)N1[C@@H]2c3ccc(-c4ccccc4OC)c(=O)n3C[C@H]1[C@H](CO)[C@H]2C(=O)OC,x,1,0,3,x,3,x,
COC(=O)[C@H]1[C@H](CO)[C@H]2Cn3c(ccc(-c4cccc(F)c4)c3=O)[C@@H]1N2Cc1cccnc1,x,-2,2,2,1,-1,x,
COC(=O)C1=C(C(=O)OC)C2OC1c1cc3ccccc3cc12,132*,x,0,-1,-3,-19*,x,
COc1ccc(OC(=O)N(C)C[C@@H]2OCc3ccccc3-c3c(n(C)c4ccccc34)C(=O)N([C@@H](C)CO)C[C@@H]2C)cc1,x,x,2,1,-4,-1,x,
CC(C)Nc1ccc(Nc2ccccc2)cc1,-4,1,u,-1,3,0,x,AlphaScreen intf=-29%
CCCNC(=O)N1[C@@H]2c3ccc(-c4cccc(C(=O)N(C)C)c4)c(=O)n3C[C@H]1[C@H](CO)[C@H]2C(=O)O,x,x,-2,1,-18,4,x,
C[C@]12CCC(=O)C[C@H]1CC[C@@H]1[C@@H]2CC[C@]2(C)C(=O)CC[C@@H]12,30,-3,-1,0,-3,-27*,u,
CCN1CCN(c2ccc(N)cc2)CC1,11,x,82*,20,13,13,x,AlphaScreen intf=4.5µM*
Cc1cccc(S(=O)(=O)N2[C@@H]3Cn4c(ccc(-c5ccccc5)c4=O)[C@H]2[C@@H](C(=O)O)[C@@H]3CO)c1,x,-10,-1,-4,-4,0,x,
CCCNC(=O)N1[C@@H]2Cn3c(ccc(-c4cccc(C(=O)N(C)C)c4)c3=O)[C@H]1[C@@H](C(=O)O)[C@@H]2CO,x,x,-5,1,-3,2,x,
Cc1ccc(-c2cc(-c3ccc(C)cc3)[n+](-c3ccc(C(=O)[O-])cc3)c(-c3ccc(C)cc3)c2)cc1,0,0,26*,-4,0,-21*,u,AlphaScreen intf=-27%
CSc1ncc(CN2CCCC(C(=O)c3cccc(Cl)c3)C2)cn1 (stereo unspecified),-5,0,1,1,-6,-21*,-7.6,AID977621=-2.3
O=[N+]([O-])c1ccc(N2CCCNCC2)c2ncccc12,10,x,5,-6,u,-5,x,
COC(=O)[C@H]1[C@H](CO)[C@H]2Cn3c(ccc(C4=CCCCC4)c3=O)[C@@H]1N2C(=O)CC1CC1,x,1,1,-6,-6,0,x,
COC(=O)C1=C(c2c(C)noc2C)C[C@@H]2CC[C@H]1N2C(=O)NC1CC1,-27,-1,x,-1,-16,6,x,
CCN1CCN(c2ccc(N)cc2C)CC1,16,x,43*,-7,1,17,x,AlphaScreen intf=12µM*
SMILES,PfHsp90 yeast 2,Cneo AK release,MLL AF4-AF9 inh,S100A4 MyoIIA,DENV2 CPE,rRNA inh HTS,AID977628,others
O=C(O)[C@H]1[C@H](CO)[C@H]2Cn3c(ccc(C4=CCCCC4)c3=O)[C@@H]1N2C(=O)Cc1ccccn1,x,51,2,0,12,2,x,
CN1[C@@H]2CN(S(C)(=O)=O)C[C@H]1C2c1ccccc1 (stereo partly specified),x,x,x,x,x,1,x,
CCCNC(=O)N1[C@@H]2Cn3c(ccc(-c4ccccc4OC)c3=O)[C@H]1[C@@H](C(=O)O)[C@@H]2CO,x,3,-1,6,-4,2,x,
CN1CCN(c2ccc(N)cc2)CC1,-40,1,x,x,x,x,x,
CS(=O)(=O)N1C[C@@H]2N[C@H](C1)C2c1ccccc1 (stereo partly specified),x,x,x,x,x,0,x,
N#Cc1cccc(-c2ccc([C@H]3[C@@H](CO)N4CCCCN(C(=O)Cc5ccncc5)C[C@@H]34)cc2)c1,x,-2,-1,-3,-10,-1,x,
c1ccc(Nc2ccc3ccccc3c2)cc1,1,-5,10,7,u,-24*,-2.2,AID977621=1.9
COc1ccc2c(c1)c(CCN)c(C)n2Cc1ccccc1,10,-2,33*,1,13,-11,x,AlphaScreen intf=-30%
COc1ccc(C2=NCC(=O)N(CC(=O)NCc3ccco3)c3sc4c(c32)CCCC4)cc1,18,1,x,x,x,x,x,
CCCC#Cc1ccc([C@@H]2[C@@H](CO)N3CCCCN(C(=O)Cc4ccccn4)C[C@@H]23)cc1,x,53,2,4,-1,7,x,
NCC(O)c1cc(O)c(O)cc1F (stereo unspecified),0,0,53*,9,-2,x,x,AlphaScreen intf=-19%
COc1ccc(C2CN(C)CC2C(=O)c2ccc(C)cc2)cc1Cl (stereo unspecified),-2,x,6,-6,3,-28*,u,AID977621=u
O=C1CN=C(c2ccc(Br)cc2)c2c(sc3c2CCCC3)N1CCN1CCCCC1,3,3,32*,-3,5,-52,x,AlphaScreen intf=-37%
